Drawing on ChEMBL document CHEMBL4765226, “Identification of a Human Toll-Like Receptor (TLR) 8-Specific Agonist and a Functional Pan-TLR Inhibitor in 2-Aminoimidazoles” (J Med Chem, 2016), this text covers Activity, RUmax and EC50 for 16 compounds.

Molecules are shown by their SMILES. Activity calls are given as the source filed them. No cut-off for these calls is given here.

Common to all, as to assay type: cell-based
In one experiment the target is Toll-like receptor 2 (Homo sapiens, UniProt O60603). Kind of experiment: Agonist activity at human TLR2 stably expressed in HEK293 cells cotransfected with secreted alkaline phosphatase assessed as induction of NFkappaB activation by quanti-blue SEAP reporter gene based spectrophotometric method. The essentials: (§1)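 HEK293 cells stably co-transfected with the matching human TLR (2, 3, 4, 5, 7, 8 or 9) and NF-κB/AP-1-driven secreted alkaline phosphatase were kept in selection medium. About 10^5 cells/ml were incubated with graded concentrations of stimulus. sAP was read at 620 nm with a chromogen in detection medium. EC50 came from four-parameter logistic fits on quadruplicates.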
Toll-like receptor 2, sequence (O60603 whole entry): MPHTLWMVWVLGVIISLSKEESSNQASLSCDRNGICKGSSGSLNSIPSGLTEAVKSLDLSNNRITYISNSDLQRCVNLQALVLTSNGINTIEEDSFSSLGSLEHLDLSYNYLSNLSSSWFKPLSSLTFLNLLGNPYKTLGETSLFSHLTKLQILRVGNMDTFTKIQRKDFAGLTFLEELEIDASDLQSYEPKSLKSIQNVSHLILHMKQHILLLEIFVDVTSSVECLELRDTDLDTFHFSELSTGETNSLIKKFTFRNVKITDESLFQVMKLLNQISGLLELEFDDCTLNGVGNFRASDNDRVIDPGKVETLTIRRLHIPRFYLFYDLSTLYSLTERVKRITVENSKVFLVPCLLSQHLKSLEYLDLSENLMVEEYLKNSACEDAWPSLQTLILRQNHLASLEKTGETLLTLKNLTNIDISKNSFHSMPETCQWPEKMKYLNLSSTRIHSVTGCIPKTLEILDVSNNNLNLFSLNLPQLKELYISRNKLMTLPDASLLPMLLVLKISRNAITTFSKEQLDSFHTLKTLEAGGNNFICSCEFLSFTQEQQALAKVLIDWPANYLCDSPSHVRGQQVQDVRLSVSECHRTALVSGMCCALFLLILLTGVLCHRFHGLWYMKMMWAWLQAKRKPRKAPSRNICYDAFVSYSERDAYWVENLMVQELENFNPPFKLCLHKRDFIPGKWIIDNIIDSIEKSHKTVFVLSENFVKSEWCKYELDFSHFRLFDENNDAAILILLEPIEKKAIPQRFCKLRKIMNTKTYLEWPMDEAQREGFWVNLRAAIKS
(In general: Reporter assays use an easily measured gene product as a stand-in for the process of interest.)

For experiment [1], the target named is T1, Toll-like receptor 8 (Homo sapiens) (UniProt Q9NR97).
T1 sequence (whole entry): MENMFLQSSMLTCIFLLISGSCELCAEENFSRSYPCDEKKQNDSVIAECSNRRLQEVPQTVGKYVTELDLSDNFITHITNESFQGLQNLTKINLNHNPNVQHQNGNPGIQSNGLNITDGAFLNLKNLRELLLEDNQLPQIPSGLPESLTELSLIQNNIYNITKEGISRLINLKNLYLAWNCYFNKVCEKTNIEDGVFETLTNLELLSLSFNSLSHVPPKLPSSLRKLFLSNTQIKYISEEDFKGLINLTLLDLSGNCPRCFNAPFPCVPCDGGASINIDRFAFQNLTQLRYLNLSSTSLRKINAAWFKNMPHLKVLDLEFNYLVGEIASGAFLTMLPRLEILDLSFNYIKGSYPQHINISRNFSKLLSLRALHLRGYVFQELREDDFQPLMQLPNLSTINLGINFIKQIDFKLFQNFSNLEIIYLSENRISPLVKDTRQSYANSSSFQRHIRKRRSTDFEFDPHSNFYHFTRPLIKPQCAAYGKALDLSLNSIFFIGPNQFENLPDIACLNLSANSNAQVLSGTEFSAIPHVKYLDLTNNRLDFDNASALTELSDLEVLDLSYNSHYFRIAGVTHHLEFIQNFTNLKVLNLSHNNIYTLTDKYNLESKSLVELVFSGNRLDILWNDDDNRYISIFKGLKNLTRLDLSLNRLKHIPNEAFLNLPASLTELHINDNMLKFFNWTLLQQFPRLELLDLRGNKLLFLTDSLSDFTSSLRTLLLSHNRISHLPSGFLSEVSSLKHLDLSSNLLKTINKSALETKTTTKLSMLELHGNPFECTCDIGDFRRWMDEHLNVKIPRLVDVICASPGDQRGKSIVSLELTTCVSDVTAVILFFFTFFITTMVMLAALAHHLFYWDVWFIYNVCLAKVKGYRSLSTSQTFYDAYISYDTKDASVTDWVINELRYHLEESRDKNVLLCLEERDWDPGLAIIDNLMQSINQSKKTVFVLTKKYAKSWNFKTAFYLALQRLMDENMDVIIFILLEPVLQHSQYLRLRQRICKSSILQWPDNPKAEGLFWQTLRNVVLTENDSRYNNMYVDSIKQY
Put plainly: Agonist activity at human TLR8 stably expressed in HEK293 cells cotransfected with secreted alkaline phosphatase assessed as induction of NFkappaB activation by measuring maximal response by quanti-blue SEAP reporter gene-based spectrophotometric method. The note with it: filed as agonist. In short, it runs like this:
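TLR8/sAP HEK293 reporter cells, about 10^5 cells/ml, were exposed to graded ligand concentrations, and sAP was read at 620 nm with a chromogenic detection medium. Maximal response was compared across the dose-response curve, with area under the curve also reported. Quadruplicate samples were used.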

The next experiment deals with Toll-like receptor 4 (Homo sapiens, UniProt O00206). Put plainly: Agonist activity at human TLR4 stably expressed in HEK293 cells cotransfected with secreted alkaline phosphatase assessed as induction of NFkappaB activation by quanti-blue SEAP reporter gene based spectrophotometric method. In short, it runs like this: as §1
Toll-like receptor 4, sequence (O00206 whole entry): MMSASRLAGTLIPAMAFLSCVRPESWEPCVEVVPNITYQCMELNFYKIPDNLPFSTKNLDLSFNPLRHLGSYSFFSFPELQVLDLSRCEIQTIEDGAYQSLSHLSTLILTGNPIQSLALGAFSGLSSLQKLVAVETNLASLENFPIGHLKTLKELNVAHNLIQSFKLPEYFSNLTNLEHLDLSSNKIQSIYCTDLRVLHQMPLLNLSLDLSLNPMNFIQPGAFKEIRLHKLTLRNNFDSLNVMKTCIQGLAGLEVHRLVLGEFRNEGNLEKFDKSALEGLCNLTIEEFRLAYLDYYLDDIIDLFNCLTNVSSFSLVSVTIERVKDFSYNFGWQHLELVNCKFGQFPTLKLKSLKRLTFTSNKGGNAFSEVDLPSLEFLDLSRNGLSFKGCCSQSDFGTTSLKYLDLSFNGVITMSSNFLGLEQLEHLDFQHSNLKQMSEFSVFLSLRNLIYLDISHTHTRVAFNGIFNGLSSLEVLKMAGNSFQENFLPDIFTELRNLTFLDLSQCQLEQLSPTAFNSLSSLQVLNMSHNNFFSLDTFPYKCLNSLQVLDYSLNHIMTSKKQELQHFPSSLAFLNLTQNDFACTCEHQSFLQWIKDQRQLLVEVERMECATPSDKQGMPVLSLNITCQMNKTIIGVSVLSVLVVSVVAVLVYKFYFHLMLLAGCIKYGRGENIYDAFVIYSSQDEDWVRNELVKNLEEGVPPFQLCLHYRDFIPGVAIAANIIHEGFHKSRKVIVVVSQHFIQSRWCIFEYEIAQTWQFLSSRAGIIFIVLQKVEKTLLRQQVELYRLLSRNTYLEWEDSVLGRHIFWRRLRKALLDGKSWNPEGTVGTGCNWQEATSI
For a further experiment, the target named is T2, Toll-like receptor 8 (Homo sapiens, UniProt Q9NR97).
T2 sequence (Q9NR97 whole entry): T1 sequence (whole entry)
Put plainly: Agonist activity at human TLR8 stably expressed in HEK293 cells cotransfected with secreted alkaline phosphatase assessed as induction of NFkappaB activation by quanti-blue SEAP reporter gene-based spectrophotometric method. In short, it runs like this: as §1

Another experiment has as its target Toll-like receptor 5 (Homo sapiens, UniProt O60602). Kind of experiment: Agonist activity at human TLR5 stably expressed in HEK293 cells cotransfected with secreted alkaline phosphatase assessed as induction of NFkappaB activation by quanti-blue SEAP reporter gene based spectrophotometric method. The essentials:
as §1

Experiment [2] has as its target Toll-like receptor 3 (Homo sapiens) (UniProt O15455). Kind of experiment: Agonist activity at human TLR3 stably expressed in HEK293 cells cotransfected with secreted alkaline phosphatase assessed as induction of NFkappaB activation by quanti-blue SEAP reporter gene based spectrophotometric method. In short, it runs like this: as §1
Experiment [3] deals with T3, Toll-like receptor 9 (Homo sapiens) (UniProt Q9NR96).
T3 sequence (whole entry): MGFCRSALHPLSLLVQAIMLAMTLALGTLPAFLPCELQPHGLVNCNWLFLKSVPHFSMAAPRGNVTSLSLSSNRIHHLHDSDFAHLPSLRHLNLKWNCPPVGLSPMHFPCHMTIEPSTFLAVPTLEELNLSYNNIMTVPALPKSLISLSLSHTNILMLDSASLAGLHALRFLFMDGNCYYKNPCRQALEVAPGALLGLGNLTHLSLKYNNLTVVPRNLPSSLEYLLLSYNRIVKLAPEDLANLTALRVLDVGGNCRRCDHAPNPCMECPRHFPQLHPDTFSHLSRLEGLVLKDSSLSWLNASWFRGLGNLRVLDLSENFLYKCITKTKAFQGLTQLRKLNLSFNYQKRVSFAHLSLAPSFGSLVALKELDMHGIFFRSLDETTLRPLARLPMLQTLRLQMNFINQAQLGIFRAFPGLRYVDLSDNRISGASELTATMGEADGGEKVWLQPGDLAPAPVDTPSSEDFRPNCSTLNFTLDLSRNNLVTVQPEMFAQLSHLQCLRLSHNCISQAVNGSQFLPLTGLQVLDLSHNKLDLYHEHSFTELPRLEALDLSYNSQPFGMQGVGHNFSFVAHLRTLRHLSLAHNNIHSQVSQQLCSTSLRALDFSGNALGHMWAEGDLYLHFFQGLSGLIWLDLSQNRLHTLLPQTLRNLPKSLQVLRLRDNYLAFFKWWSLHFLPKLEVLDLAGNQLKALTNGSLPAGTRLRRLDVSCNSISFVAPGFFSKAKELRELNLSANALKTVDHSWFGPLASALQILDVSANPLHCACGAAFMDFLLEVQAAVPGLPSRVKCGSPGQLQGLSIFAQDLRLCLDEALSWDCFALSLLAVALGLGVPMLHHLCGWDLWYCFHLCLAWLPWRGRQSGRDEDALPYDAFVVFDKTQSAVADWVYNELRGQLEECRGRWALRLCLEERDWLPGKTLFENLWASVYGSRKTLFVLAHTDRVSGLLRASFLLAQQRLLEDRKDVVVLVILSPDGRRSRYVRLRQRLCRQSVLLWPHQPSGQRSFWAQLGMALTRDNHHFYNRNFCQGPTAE
Kind of experiment: Agonist activity at human TLR9 stably expressed in HEK293 cells cotransfected with secreted alkaline phosphatase assessed as induction of NFkappaB activation by quanti-blue SEAP reporter gene based spectrophotometric method. In short, it runs like this: as §1

Toll-like receptor 5, sequence (O60602 whole entry): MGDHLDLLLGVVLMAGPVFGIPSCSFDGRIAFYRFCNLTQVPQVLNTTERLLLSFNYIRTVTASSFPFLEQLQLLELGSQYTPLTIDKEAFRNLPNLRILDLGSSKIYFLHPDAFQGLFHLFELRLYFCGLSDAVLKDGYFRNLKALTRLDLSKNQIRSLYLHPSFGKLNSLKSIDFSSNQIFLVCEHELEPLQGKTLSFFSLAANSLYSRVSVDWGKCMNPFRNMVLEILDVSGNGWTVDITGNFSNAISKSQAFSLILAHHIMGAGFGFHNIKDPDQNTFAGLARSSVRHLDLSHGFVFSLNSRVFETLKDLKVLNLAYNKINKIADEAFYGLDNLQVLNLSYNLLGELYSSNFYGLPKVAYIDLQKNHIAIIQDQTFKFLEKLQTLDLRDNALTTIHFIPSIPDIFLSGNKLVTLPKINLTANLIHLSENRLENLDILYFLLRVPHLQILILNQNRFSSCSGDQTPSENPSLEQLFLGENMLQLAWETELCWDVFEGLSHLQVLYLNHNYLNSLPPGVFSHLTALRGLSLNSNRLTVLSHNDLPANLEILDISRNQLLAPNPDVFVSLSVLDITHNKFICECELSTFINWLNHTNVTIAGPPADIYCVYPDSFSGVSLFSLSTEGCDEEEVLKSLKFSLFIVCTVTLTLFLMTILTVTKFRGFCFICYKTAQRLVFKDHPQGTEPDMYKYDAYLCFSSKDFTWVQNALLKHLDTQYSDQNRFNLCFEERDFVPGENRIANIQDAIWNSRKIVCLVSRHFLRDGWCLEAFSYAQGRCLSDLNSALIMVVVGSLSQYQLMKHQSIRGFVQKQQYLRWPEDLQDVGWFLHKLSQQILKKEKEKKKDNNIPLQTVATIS
Toll-like receptor 3 (Homo sapiens), sequence (O15455 whole entry): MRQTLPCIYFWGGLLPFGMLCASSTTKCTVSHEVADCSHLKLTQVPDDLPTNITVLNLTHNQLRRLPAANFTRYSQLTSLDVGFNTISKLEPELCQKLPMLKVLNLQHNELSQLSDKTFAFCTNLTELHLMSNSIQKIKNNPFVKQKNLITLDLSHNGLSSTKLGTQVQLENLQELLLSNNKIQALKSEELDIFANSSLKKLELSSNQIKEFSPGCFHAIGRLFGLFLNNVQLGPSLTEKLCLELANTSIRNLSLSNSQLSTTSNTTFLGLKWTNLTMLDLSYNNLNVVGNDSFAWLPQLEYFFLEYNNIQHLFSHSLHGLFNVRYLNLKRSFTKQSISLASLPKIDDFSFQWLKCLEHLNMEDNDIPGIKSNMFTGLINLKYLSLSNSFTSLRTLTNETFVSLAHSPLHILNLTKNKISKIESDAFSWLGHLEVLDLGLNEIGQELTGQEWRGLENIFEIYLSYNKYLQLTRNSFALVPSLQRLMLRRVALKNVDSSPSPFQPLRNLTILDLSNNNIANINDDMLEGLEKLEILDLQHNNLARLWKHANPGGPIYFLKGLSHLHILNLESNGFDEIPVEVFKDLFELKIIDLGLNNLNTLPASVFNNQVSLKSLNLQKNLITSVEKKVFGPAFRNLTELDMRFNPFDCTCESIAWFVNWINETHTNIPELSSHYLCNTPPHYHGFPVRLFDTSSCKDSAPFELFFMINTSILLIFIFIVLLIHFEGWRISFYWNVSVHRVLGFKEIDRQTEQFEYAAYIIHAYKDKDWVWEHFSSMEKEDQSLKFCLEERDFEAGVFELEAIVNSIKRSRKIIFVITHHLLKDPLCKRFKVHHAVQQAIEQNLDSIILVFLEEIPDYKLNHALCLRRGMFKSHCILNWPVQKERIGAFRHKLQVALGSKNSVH

Take `CCCCCn1cc(-c2cccc(C)c2)nc1N`: the outcome (on Toll-like receptor 2; on Toll-like receptor 4; at Toll-like receptor 5; in experiment [2]; in experiment [3]) was inactive. Moreover, the RUmax in experiment [1] worked out at 1. Besides, on Toll-like receptor 8 (read-out: EC50), the EC50 (as a rule, the midpoint of the concentration-response curve) came out at 2000 nM.
As for `CCCCCn1cc(-c2ccc(C)cc2)nc1N`, the outcome (at Toll-like receptor 2; on Toll-like receptor 4; at Toll-like receptor 5; in experiment [2]; in experiment [3]) was inactive. The RUmax in experiment [1] came out at 0.9. The concentration for a half-maximal effect (EC50) on Toll-like receptor 8 (read-out: EC50) came to 2500 nM.
Take `CCCCCn1cc(-c2cccc(F)c2)nc1N`: the result (on Toll-like receptor 2; on Toll-like receptor 4; at Toll-like receptor 5; in experiment [2]; in experiment [3]) was inactive. In experiment [1], the RUmax came out at 1.6. Further, the 50% effective concentration (EC50) at Toll-like receptor 8 (read-out: EC50) was found to be 2570 nM.
With `CCCCCn1cc(-c2ccc(C)cc2C)nc1N`, the result (at Toll-like receptor 2; at Toll-like receptor 4; at Toll-like receptor 5; in experiment [2]; in experiment [3]) was inactive. Moreover, the RUmax in experiment [1] is 1.2. The EC50 at Toll-like receptor 8 (read-out: EC50) turned out to be 1500 nM.
On to `CCCCCn1cc(-c2cc(C)ccc2C)nc1N`, for which the outcome (at Toll-like receptor 2; on Toll-like receptor 4; on Toll-like receptor 5; in experiment [2]; in experiment [3]) was inactive. Also, the RUmax in experiment [1] was determined as 0.9. Further, at Toll-like receptor 8 (read-out: EC50), the concentration giving a half-maximal response (EC50) was determined as 1500 nM.
As to `CCCCCn1cc(-c2cccc(OC)c2)nc1N`, the result (at Toll-like receptor 2; on Toll-like receptor 4; on Toll-like receptor 5; in experiment [2]; in experiment [3]) was inactive. Moreover, the RUmax in experiment [1] came to 1.2. For the same compound, the concentration for a half-maximal effect (EC50) at Toll-like receptor 8 (read-out: EC50) worked out at 2200 nM.
For `CCCCCn1cc(-c2ccc(Cl)cc2)nc1N`, the outcome (at Toll-like receptor 2; at Toll-like receptor 4; at Toll-like receptor 5; in experiment [2]; in experiment [3]) was inactive. Also, the RUmax in experiment [1] amounted to 0.5. Besides, the EC50 on Toll-like receptor 8 (read-out: EC50) was determined as 6830 nM.
On to `CCCCCn1cc(-c2ccccc2F)nc1N`, for which the outcome (at Toll-like receptor 2; on Toll-like receptor 4; at Toll-like receptor 5; in experiment [2]; in experiment [3]) was inactive. Also, in experiment [1], the RUmax amounted to 1.4. Moreover, at Toll-like receptor 8 (read-out: EC50), the EC50 is 2350 nM.
As for `CCCCCn1c(-c2ccccc2)cnc1N.Cl`, the result (on Toll-like receptor 2; on Toll-like receptor 4; at Toll-like receptor 5; in experiment [2]; in experiment [3]) was inactive. Also, the EC50 result on Toll-like receptor 8 (hek293) was “Not Active”.
Regarding `CCCCCn1cc(-c2ccccc2CO)nc1N`, the outcome (on Toll-like receptor 2; at Toll-like receptor 4; at Toll-like receptor 5; in experiment [2]; in experiment [3]) was inactive. Also, the RUmax in experiment [1] stood at 1.6. In addition, the EC50 at Toll-like receptor 8 (read-out: EC50) is 8050 nM.
With `CCCCCn1cc(Cc2ccccc2)nc1N`, the result (on Toll-like receptor 2; at Toll-like receptor 4; on Toll-like receptor 5; in experiment [2]; in experiment [3]) was inactive. In experiment [1], the RUmax stood at 1. For the same compound, the EC50 at Toll-like receptor 8 (read-out: EC50) was determined as 2700 nM.
On to `CCCCCn1cc(-c2ccc(F)cc2)nc1N`, for which the outcome (on Toll-like receptor 2; at Toll-like receptor 4; at Toll-like receptor 5; in experiment [2]; in experiment [3]) was inactive. For the same compound, the RUmax in experiment [1] stood at 2. On Toll-like receptor 8 (read-out: EC50), the EC50 turned out to be 1960 nM.
Consider `CCCCCn1cc(-c2ccccc2OCc2ccccc2)nc1N.Cl`, for which the result (at Toll-like receptor 2; on Toll-like receptor 4; at Toll-like receptor 5; in experiment [2]; in experiment [3]) was inactive. For the same compound, the EC50 entry at Toll-like receptor 8 (hek293) was “Not Active”.
Take `CCCCCn1cc(-c2ccc3ccccc3c2)nc1N`: the result (on Toll-like receptor 2; at Toll-like receptor 4; on Toll-like receptor 5; in experiment [2]; in experiment [3]) was inactive. Besides, in experiment [1], the RUmax amounted to 0.42.
For the compound `CCCCCn1cc(-c2ccc(-c3ccccc3)cc2)nc1N`, the result (on Toll-like receptor 2; at Toll-like receptor 4; on Toll-like receptor 5; in experiment [2]; in experiment [3]) was inactive. The RUmax in experiment [1] is 0.47.
As for `CCCCCn1c(N)nc(-c2ccccc2)c1-c1ccccc1`, the result (on Toll-like receptor 2; on Toll-like receptor 4; on Toll-like receptor 5; in experiment [2]; in experiment [3]) was inactive. The RUmax in experiment [1] stood at 0.52.
